Compound activity deposited in PubChem BioAssay by several laboratories.
STAT1 inh – STAT1 signaling inhibitors, primary screen, cell-based, HTS, luciferase reporter; NIH 3T3 STAT1-luciferase reporter, IFN-gamma, luminescence; inhibition, % at 5.5 µM; actives 0.35% (n = 200,000); AID 920, 2007;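 active = inhibition above a set limit, the mean inhibition across all tested compounds plus 3 SD, cut at about 34% in these data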;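 also: 0% = IFN-gamma with DMSO and 100% = IFN-gamma with 300 µM nifuroxazide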
STAT1 act-1 – STAT1 signaling activators, primary screen, cell-based, HTS, luciferase reporter; activation (% of control), % at 5.5 µM; NIH 3T3 STAT1-luciferase reporter, IFN-gamma, luminescence; 100% = IFN-gamma alone, no compound; actives 2.6% (n = 200,000);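 active = activation above the screen-wide mean activation plus 3 SD, cut at about 130% in these data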;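 also: raw ratio to IFN-gamma control signal so 100% means no change and 0% no light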
STAT3 act-1 – IL-6 driven STAT3 reporter potentiators, primary screen, U3A cells, luciferase, luminescence, MLSCN library; IL-6 STAT3-luciferase reporter; 100% = signal with IL-6 EC80 alone; activation (% of control), % at 5.6 µM; actives 0.91% (n = 190,000);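 active = activation above the screen-wide mean of compound activation plus 3 SD, cut at about 130% in these data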;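 also: 0% = background luminescence of wells with medium and substrate only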
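System – human U3A cells carrying STAT3-luciferase construct · Probe or stimulus – Interleukin-6, 33 ng/mL · Schedule – compound 1 h, then IL-6 6 h at 37 °C · Signal – luminescence from STAT3-driven luciferase reporter · Evaluation – percent of IL-6-only median luminescence · Benchmarks – IL-6-only high control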
NF-kB expr up – activators of NF-kB expression in neurons, primary screen, cell-based, HTS. human neuronal cells, NF-kB reporter expression; active compounds read high. fold change at 12.5 µM. actives 1.6% (n = 190,000). AID 1239, 2008; in the data active = fold change above about 3.3
APP 5'UTR act – activators of APP 5'UTR luciferase reporter, primary screen, SH-SY5Y cells; SH-SY5Y APP 5'UTR luciferase reporter, luminescence; zero percent = DMSO vehicle wells; activation, % at 2 µM; actives 1% (n = 190,000); AID 1276, 2008;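 active = activation above a set limit, based on mean plus 3 SD of controls, cut at about 140% in these data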
STAT3 blocker – IL-6 driven STAT3 reporter inhibitors, primary screen, U3A cells, luciferase, luminescence, MLSCN library; AID 862, 2007; actives 0.89% (n = 190,000); IL-6 STAT3-luciferase reporter; host cell line lacks STAT1; inhibition, % at 5.5 µM;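 active = inhibition above the mean inhibition across all screened compounds plus 3 SD, cut at about 44% in these data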;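 also: 0% = DMSO only wells and 100% = 100 µM nifuroxazide control wells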
STAT3 act-2 – STAT3 reporter potentiators, retest of hits, confirmation, U3A cells, luciferase, luminescence; shares compounds with STAT3 act-1; IL-6 potentiation; U3A cells lack STAT1; 100 means same as IL-6 alone; potentiation (% of control), % at 5.7 µM; actives 64% (n = 1,200); AID 1267, 2008;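 active = percent activation of the STAT3 luciferase reporter above a set limit taken from the earlier primary screen, cut at about 130% in these data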;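 also: 0% = background signal of medium plus substrate and 100% = median of IL-6 with DMSO wells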
NFkB act 2 – NF-kB reporter activators in human cells, counter-screen for STAT3 activator project | shares compounds with STAT3 act-1 | NF-kappaB reporter activation | activation (% of control), % at 5.7 µM | actives 11% (n = 1,200); in the data active = activation above about 120%;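 also: reporter induced by TNF-alpha stimulation; 100% = median of stimulated DMSO wells and 0% = no signal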
STAT1 act-2 – STAT1 reporter activators, IFN-gamma induced, counter-screen for STAT3 activator project, cell-based, NIH 3T3, luciferase luminescence; shares compounds with STAT3 act-1; NIH 3T3 STAT1-luciferase reporter; activation (% of control), % at 5.7 µM; actives 13% (n = 1,200);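 active = activation above the solvent-only control well mean plus 3 SD, set per screening run, cut at about 120% in these data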;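 also: 100% = IFN-gamma with DMSO median signal so 100% means no change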
Active calls of the source: *; · = no result given. Hits are enriched below; roughly 4.9% of the tested compounds scored in any of these assays.

SMILES	STAT1 inh	STAT1 act-1	STAT3 act-1	NF-kB expr up	APP 5'UTR act	STAT3 blocker	STAT3 act-2	NFkB act 2	STAT1 act-2
Cc1ccc(C(=O)N2CCN3C(=O)c4ccccc4C23c2ccccc2)cc1 (stereo not drawn)	4.9	94.0	158.5*	1.18	1.0	-60.5	110.8	102.2	100.9
CN=c1scc(-c2c[nH]c3ccccc23)n1C	8.3	91.9	138.3*	1.03	-5.3	-35.1	137.0*	104.4	99.2
O=C(Nc1nncs1)c1cc2c(s1)CCC2	-29.4	126.7	105.0	1.13	39.9	-3.7	·	·	·
Cn1ccnc1C1CCCCN1C(=O)c1cc(COc2ccc(F)cc2Cl)on1 (stereo not drawn)	-3.5	102.9	94.8	1.1	-4.0	11.3	·	·	·
CCOc1cnn(Cc2ccccc2)c(=O)c1SCc1ccccc1	2.1	98.2	103.4	1.01	6.1	-3.7	·	·	·
CCOC(=O)COc1ccc(S(=O)(=O)NCc2ccco2)cc1	-10.4	109.6	103.7	0.97	3.9	-0.3	·	·	·
OC(CNCc1ccccc1)Cn1ccc2ccccc21 (stereo not drawn)	2.9	97.4	94.9	0.98	7.8	6.0	·	·	·
CCc1ccccc1NC1=CC(=O)CC(C)(C)C1	-1.4	100.8	98.1	0.95	28.2	4.4	·	·	·
COc1ccc(C(=O)c2cc([N+](=O)[O-])ccc2N2CCOCC2)cc1	-20.1	118.2	163.3*	3.37*	-92.8	-74.4	125.0	171.7*	141.1*
Oc1ccccc1/C=N/n1c2ccccc2c2ccccc21	9.4	91.6	147.0*	0.99	1.2	-52.6	137.3*	99.4	96.5
CCOC(=O)CSc1ncnc2c1cnn2-c1ccccc1	-3.6	103.3	138.1*	1.21	-10.7	-38.3	91.3	101.2	95.8
CCc1cccc(C)c1NC(=S)N(CCCN1CCOCC1)Cc1cccnc1	5.2	95.7	98.8	1.2	13.9	2.1	·	·	·
Cc1ccc(/C(N)=N/OC(=O)/C=C/c2ccccc2)cc1	0.1	99.9	92.4	2.26	6.5	11.1	·	·	·
CC(=O)Oc1ccc(N(C(C)=O)S(=O)(=O)c2cccs2)c2ccccc12	-3.1	102.8	113.4	0.71	-0.6	-19.7	·	·	·
CCN(CC)S(=O)(=O)c1ccc(C(=O)N(c2ccccc2)C2C=CS(=O)(=O)C2)cc1 (stereo not drawn)	1.2	97.6	99.8	1.53	-6.9	4.8	·	·	·
CCc1cccc2c(C(=O)COC(=O)c3ccc([N+](=O)[O-])s3)c[nH]c12	24.9	77.8	97.8	1.04	-1.0	2.5	·	·	·
COc1ccc(/C=c2\sc3nc(-c4ccccc4OC)nn3c2=O)c(OC)c1	0.3	99.7	155.6*	0.99	11.4	-63.2	128.8	97.5	96.3
Cn1nc(-c2ccccc2)c2nc3ccccc3nc21	13.5	87.8	149.7*	1.03	-4.0	-50.9	139.7*	104.8	93.0
O=C/C(=C\Nc1ccccn1)c1nc2ccccc2o1	1.4	99.3	158.4*	0.81	11.9	-66.0	144.3*	113.8	100.1
COCCNC(=O)C(=O)NNC(=O)c1ccccc1OC	-0.6	98.8	141.7*	1.22	7.7	-46.3	136.9*	108.8	103.2
Cc1cccc2cc3c(NC(=O)c4ccccn4)nn(C)c3nc12	9.4	91.4	156.2*	0.64	4.8	-58.3	140.0*	107.3	90.7
CSc1ccc(Cl)c(C(=O)NC2CCCC2)c1	-1.9	101.8	101.8	1.1	6.3	1.4	·	·	·
Cc1ccc(-c2cc(-c3ccccc3[N+](=O)[O-])[nH]n2)c(O)c1	2.5	97.7	141.7*	4.01*	131.6	-37.5	135.7*	131.1*	94.5
COc1cc(/C=N/NS(=O)(=O)c2ccc(C(C)(C)C)cc2)cc([N+](=O)[O-])c1O	-3.3	101.3	100.9	0.94	6.3	4.1	·	·	·
CN1CCN(C(=S)c2cn(CCOc3ccccc3)c3ccccc23)CC1	2.7	97.3	94.3	2.71	24.6	9.1	·	·	·
SMILES	STAT1 inh	STAT1 act-1	STAT3 act-1	NF-kB expr up	APP 5'UTR act	STAT3 blocker	STAT3 act-2	NFkB act 2	STAT1 act-2
N#Cc1ccsc1NC(=O)CSc1ncnc2ccccc12	16.7	84.8	147.5*	1.39	-2.4	-50.4	144.1*	98.9	78.5
O=C1ON=C(c2ccccc2)/C1=C/c1ccc(OS(=O)(=O)c2ccccc2)cc1	-12.1	110.8	110.8	1.14	14.7	-12.1	·	·	·
O=C1c2ccccc2CC1Sc1nnc(-c2ccccn2)o1 (stereo not drawn)	-6.7	106.1	148.8*	1.36	32.8	-51.5	130.1	103.8	101.0
CCN1C=CC2=C(C#N)C(N)C(C#N)(C#N)C(c3ccccc3C(F)(F)F)C2C1 (stereo not drawn)	8.2	94.9	102.8	1.11	67.9	-0.1	·	·	·
CCNc1ccc(Br)cc(C(=O)/C=C/c2ccc(Cl)cc2Cl)c1=O	-6.3	105.8	109.3	1.38	16.4	-6.1	·	·	·
CC(/C=C/c1ccccc1)=N\NC(=O)Cn1nc(C)cc1C	13.8	87.6	93.9	1.09	-7.6	9.8	·	·	·
CON(C)c1nc(OCC#N)nc(N(C)C)n1	-8.2	107.4	94.3	0.97	-11.2	10.0	·	·	·
COc1cc(OC)c(NC(=O)c2ccccc2F)cc1Cl	-20.3	118.8	137.6*	1.33	0.4	-45.5	132.2	106.8	116.2
CCN(c1ccc(C)c(C)c1)S(=O)(=O)c1c(C)[nH]c(=O)[nH]c1=O	0.9	99.2	92.6	0.96	-14.2	9.0	·	·	·
Cc1nc2cc(C(=O)N3CCc4ccccc43)ccc2n1-c1ccc(F)c(F)c1	-14.0	112.4	112.0	1.01	-9.0	-13.7	·	·	·
COc1ccc(N=c2oc3ccc(OC)cc3cc2-c2nc3ccccc3[nH]2)cc1	-29.5	127.1	142.7*	2.63	4.5	-46.4	125.2	116.4	119.4
Cc1cccc(OCC(=O)Nc2ccc(C(=O)c3ccc(C(=O)O)cc3)cc2)c1	-6.3	104.0	101.9	0.96	8.4	0.1	·	·	·
